# Bioassay records from PubChem BioAssay.
# Scp1 inh: blocks human Scp-1 phosphatase activity; Recombinant Scp1, phosphopeptide, malachite green phosphate absorbance; inhibition, % at 20 µM; actives 0.88% (n = 340,000);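 active means inhibition above about 50% at 20 µM, limit read from the data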;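 further: plate controls were DMSO wells with enzyme for no effect and wells lacking enzyme for full effect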
# Target sequence (Q9GZU7 76-261 limits assumed): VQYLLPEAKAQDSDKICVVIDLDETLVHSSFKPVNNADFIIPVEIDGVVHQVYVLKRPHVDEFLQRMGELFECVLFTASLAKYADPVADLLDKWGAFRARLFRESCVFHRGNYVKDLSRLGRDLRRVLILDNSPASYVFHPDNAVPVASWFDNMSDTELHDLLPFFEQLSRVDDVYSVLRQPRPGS
#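 Test system: SCP-1 phosphatase catalytic domain, residues 76-261 | Compound dosing: One concentration, 20 µM, with 1.0% DMSO | Schedule: 45 min room-temperature reaction, 5 min colour, 30 min stabiliser | Detection: Absorbance at 630 nm | Read-out basis: % inhibition of SCP-1 phosphate liberation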
# LMPTP block: blocks human LMPTP phosphatase. P24666. recombinant LMPTP-A, OMFP fluorogenic substrate, fluorescence intensity. inhibition, % at 20 µM. actives 0.22% (n = 360,000). AID 651560;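 active means compounds that cut the enzyme signal by at least half of the control window in the single-dose screen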;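 further: plate controls were DMSO wells with enzyme plus substrate for no effect and substrate without enzyme for full effect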
# Target sequence (P24666 whole entry, looked up): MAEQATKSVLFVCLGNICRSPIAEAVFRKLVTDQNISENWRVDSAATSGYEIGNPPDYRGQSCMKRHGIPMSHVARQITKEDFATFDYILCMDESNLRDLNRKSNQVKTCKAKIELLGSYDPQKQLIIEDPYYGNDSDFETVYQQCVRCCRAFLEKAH
#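 Assay system: LMPTP-A, protein tyrosine phosphatase of low molecular weight / Medium: pH 6.0 Bis-Tris buffer with DTT and Triton X-100 / Schedule: 50 min enzyme reaction at room temperature, protected from light / Measured by: endpoint fluorescence intensity from OMFP dephosphorylation / Read-out basis: % inhibition relative to no-enzyme and uninhibited control wells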
# STEP inh: STEP (human) phosphatase inhibition | actives 0.25% (n = 360,000) | P54829 | inhibition, % at 20 µM | AID 588621 | recombinant STEP, OMFP fluorogenic substrate, fluorescence;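 active means inhibition at 20 µM, scaled per plate between control wells, above about 37%, limit read from the data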;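 further: 0% = DMSO with enzyme and substrate and 100% = substrate only without enzyme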
#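 Material: STEP (striatal-enriched tyrosine phosphatase) enzyme, cell-free | Medium: 50 mM Bis-Tris pH 6.0 with 2.5 mM DTT and 0.005% Tween 20 | Read-out: Percent inhibition scaled to no-enzyme and uninhibited-enzyme controls, plate-pattern corrected | Signal: Fluorescence read at 480 nm ex / 540 nm em | Times: 20 min reaction, room temperature, in the dark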
# NadD inh: NadD (S. aureus) enzyme inhibition; AID 602399; purified NadD enzyme, colorimetric absorbance read-out; inhibition, % at 20 µM; actives 0.78% (n = 360,000); in the data active means inhibition above about 26%
# DNMT1 inh: DNMT1 (human) enzyme inhibition; DNMT1 molecular beacon, Hinp1I cleavage, fluorescence; AID 588458; actives 0.83% (n = 360,000); P26358; inhibition (reported as % activation of signal), % at 10 µM; in the data active means inhibition above about 50%
# SUMO1-SIM PPI: alters human SUMO1 binding to SIM partners. actives 0.33% (n = 360,000). P63165. inhibition, % at 20 µM. SUMO1 binding to a labelled peptide, TR-FRET, 1 h; in the data active means inhibition above about 37%
# Target sequence (P63165 whole entry, looked up): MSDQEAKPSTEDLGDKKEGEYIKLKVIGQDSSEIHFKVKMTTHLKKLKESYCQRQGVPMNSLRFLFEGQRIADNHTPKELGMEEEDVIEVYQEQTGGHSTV
# Scp-1 conf: Scp-1 (human) inhibition, single-dose confirmed; shares compounds with Scp1 inh; recombinant SCP-1 catalytic domain, phosphate release, malachite green absorbance; inhibition, % at 20 µM; actives 61% (n = 2,500);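 further: plate controls were DMSO with enzyme for no effect and buffer wells lacking enzyme for full effect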
# Scp-1 MG ctr: counter-screen for Scp-1 inhibitors: colorimetric interference; shares compounds with Scp1 inh; Colorimetric interference counterscreen, malachite green absorbance 630 nm; apparent inhibition (interference), % at 20 µM; 2,500 tested, under 10 active;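 further: compounds added after enzyme reaction finished so only phosphate colour detection is probed; plate controls were DMSO wells with completed Scp-1 reaction for no effect and substrate wells lacking enzyme for full effect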
# Scp-1 Tm shift: validation of human Scp-1 inhibitors by thermal shift binding; actives 25% (n = 1,500); Recombinant SCP1, Sypro Orange thermal shift Tm; thermal shift relative to vanadate control, % at 40 µM; shares compounds with Scp1 inh; AID 540329;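 active means substances whose mean melting-temperature shift, as a percentage of the reference inhibitor's shift, reaches about 5.3%, limit read from the data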;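 further: 0% = Tm of DMSO wells and 100% = Tm with sodium orthovanadate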
# An asterisk follows results filed as active; x = not tested or not shown. Hits are enriched below; roughly 2.4% of the tested compounds scored in any of these assays.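 How the source made its calls, unless noted: active means inhibition of at least 30% at 20 µM; inactive means the rest.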
SMILES,Scp1 inh,LMPTP block,STEP inh,NadD inh,DNMT1 inh,SUMO1-SIM PPI,Scp-1 conf,Scp-1 MG ctr,Scp-1 Tm shift
Cn1c(NC(=O)/C=C/c2ccccc2)cc(=O)n(C)c1=O,-43,-2,-1,-3,3,-26,-7,-9,x
Oc1ccc(/C=N/Nc2cc(N3CCOCC3)nc(N3CCOCC3)n2)cc1O,-7,2,-3,3,-18,-2,x,x,x
CCc1n(CC(O)COCC2CC=CCC2)c2ccccc2[n+]1C (centres undefined),4,-1,3,0,0,-1,x,x,x
O=C(Cc1ccccc1)NCCCc1ccccc1,-1,1,-4,0,1,0,x,x,x
CCN1/C(=C/c2sc(-c3ccccc3C)c[n+]2C)Sc2ccccc21,12,4,2,13,-1,-13,x,x,x
CCOc1cc2c(C#N)c(N3CCOCC3)nc(N)c2c(N)n1,12,9,1,4,18,12,x,x,x
C[C@@H]1CN([C@H](C)CO)C(=O)c2cc(NS(=O)(=O)c3cn(C)cn3)ccc2O[C@H]1CN(C)C(=O)Nc1ccccc1,82*,-1,4,1,6,1,22,-13,x
CCOc1ccc(OCC)c(NC(=O)CN(c2ccc(OC)cc2)S(=O)(=O)c2c(C)noc2C)c1,-9,4,-1,-8,-6,5,x,x,x
CC[C@H](C)NC(=O)c1ccc(Cn2c(=S)[nH]c3c([nH]c4ccc(OC)cc43)c2=O)cc1,57*,-1,2,15,44,11,43*,-4,-17
Cc1ccc[n+](CC(=O)Nc2cc(C(F)(F)F)ccc2N2CCOCC2)c1,55*,-2,-4,-3,2,-2,-18,-19,x
COc1ccc2c(c1)C(=NNc1ccc(C(=O)O)cc1)c1cc(OC)ccc1-2,12,11,-1,19,-6,-9,x,x,x
O=C(COc1ccc([N+](=O)[O-])cc1)Nc1ccc(C(=O)Nc2ccccc2C(=O)O)cc1,65*,0,4,-2,-1,15,77*,-3,7.5*
CCCCOc1ccc(C2C(C(=O)c3cccs3)=C(O)C(=O)N2CCN2CCOCC2)cc1 (centres undefined),-10,0,4,7,2,-5,x,x,x
CCN(CC)CCCN(C(=O)c1ccc(Br)cc1)c1nc(-c2ccc(OC)cc2)cs1,6,0,1,-4,5,-5,x,x,x
Cc1ccc(Cl)cc1NC(=O)Nc1c(C)n(C)n(-c2ccccc2)c1=O,76*,0,-4,0,0,7,-18,-14,x
CCOc1ccccc1NC(=O)Nc1cc(S(=O)(=O)N(C)C)ccc1C,73*,-1,-2,-1,-1,1,-5,-5,x
Cc1cc(C(=O)OCC(=O)NC2CCCCC2C)c2ccccc2n1 (centres undefined),4,-1,2,3,5,-9,x,x,x
COC(=O)c1ccccc1NC(=O)c1cc[n+]([O-])cc1,0,-1,2,-4,-1,-6,x,x,x
C[N+]1=C2CCCCCN2C(O)(c2ccccc2)C1 (centres undefined),96*,-2,-3,16,3,1,94*,-10,-11
O=C(O)c1cc(N2C(=O)C=CC2=O)cc(N2C(=O)C=CC2=O)c1,82*,3,27,6,82*,50*,50*,-7,-4
Cc1cc(Nc2ccccc2)n(-c2ccc(Br)cc2)n1,54*,3,-5,0,-8,1,-16,-12,x
C=C(C)C(=O)N1CC2(CC(c3cccc(NC(=O)/C=C\C=C/C)c3)=NO2)C[C@H]1C(N)=O (some centres undefined),52*,-3,4,-4,-31,23,55*,-13,-11
CN(C)S(=O)(=O)c1ccc(NC(=O)Cc2ccc(S(=O)(=O)N3CCOCC3)s2)cc1,55*,3,4,1,17,-3,58*,-12,5
Cc1cc(C(F)F)n2nc(C(=O)Nc3sc4c(c3C(N)=O)CCC4)nc2n1,61*,12,4,10,26,10,55*,-12,4
C=C(C)C(=O)Nc1cccc(C2=NOC3(C2)C[C@H](C(N)=O)N(C(=O)/C=C/C)C3)c1 (some centres undefined),66*,1,1,-2,99*,60*,57*,-13,-30
SMILES,Scp1 inh,LMPTP block,STEP inh,NadD inh,DNMT1 inh,SUMO1-SIM PPI,Scp-1 conf,Scp-1 MG ctr,Scp-1 Tm shift
COc1cc([C@@H]2OC[C@@H]3[C@H]2CO[C@@H]3c2ccc3c(c2)OCO3)ccc1O,-6,-1,1,-6,7,3,x,x,x
O=C(Oc1ccc(/C=N/NC(=O)c2ccccc2O)cc1)c1ccccc1,82*,3,-1,22,-6,0,70*,-5,-8
Nc1nc(O)c(N=Nc2ccc(S(N)(=O)=O)cc2)c(=O)[nH]1,4,x,x,x,x,x,x,x,x
Nc1ccc(C(=O)Nc2ccc3c(O)cc(S(=O)(=O)O)cc3c2)cc1,53*,21,3,4,12,20,46*,-17,11*
C=CCn1c(COc2cc(C)ccc2C(C)C)nnc1SCC(=O)c1c(N)n(C)c(=O)n(C)c1=O,52*,1,-2,3,15,2,11,-1,x
CCOC(=O)c1cnc2c(C)c(-c3ccccc3)[nH]n2c1=O,69*,0,2,1,-1,0,-18,-24,x
CCC(=O)Nc1ccc(NC(=S)NC(=O)/C=C/c2ccccc2)cc1,67*,-1,12,-10,1,2,-4,-16,x
CCn1c2ccccc2c2cc(NC(=O)CSc3nnc(-c4ccc(OC)c(OC)c4)n3N)ccc21,9,2,0,13,-20,0,x,x,x
CCC1(CC)NC(=O)N(CC(=O)OCC(=O)Nc2ccccc2OC(F)F)C1=O,1,-2,-2,-1,9,4,-11,-14,x
CCOc1ccc(C(=S)N2CCCC2)cc1,-5,-3,-2,0,-3,0,x,x,x
COc1ccc(C(=O)N/N=C/c2sc3ccccc3c2O)cc1,-13,1,-6,6,-10,-13,x,x,x
Cc1ccc(OCC(=O)N2N=C(c3ccncc3)CC2(O)C(F)(F)F)cc1C (centres undefined),103*,1,-1,-16,-3,0,-1,-8,x
